Compound activity: PubChem, several laboratories
Tn7 DDE FP – inhibitors of Tn7 peptide binding to human fibrin DD(E); P02675; 370,000 tested, 0.13% active; FP displacement of FITC-Tn7 peptide from fibrin DD(E); 0% = median of compound wells per plate; inhibition, % at 8.3 µM;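 active = inhibition above the mean of compounds falling within the control limits plus 3 SD of them, cut at about 14% in these data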
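assay system = human clot-derived fibrin DD(E) complex | quantity = Fibrin-DD(E) at 2 µM final | timing = 10 min preincubation, 3 h with tracer, room temperature | signal = fluorescence polarization | measure = percent inhibition | benchmarks = high control wells with 10 µM unlabelled Aha-Tn7 peptide (full inhibition) | replicates = singlicate testing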
PKA-R2B act – activates the human PKA-R2B holoenzyme complex | 340,000 tested, 0.079% active | PKA-R2B holoenzyme dissociation, Cy5-IP20 fluorescence polarization; R2B truncated from residue 108, S112A mutant; 0% DMSO only, 100% 113 µM cGMP | AID 504700 | activation, % at 11.4 µM;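 active = activation above a cutoff set at the mean over all compounds plus 3 SD, cut at about 18% in these data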;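 note: higher means more holoenzyme dissociation and a rise in polarization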
Target sequence (P31323 whole entry, looked up, other chains not shown, the tested form may be a part): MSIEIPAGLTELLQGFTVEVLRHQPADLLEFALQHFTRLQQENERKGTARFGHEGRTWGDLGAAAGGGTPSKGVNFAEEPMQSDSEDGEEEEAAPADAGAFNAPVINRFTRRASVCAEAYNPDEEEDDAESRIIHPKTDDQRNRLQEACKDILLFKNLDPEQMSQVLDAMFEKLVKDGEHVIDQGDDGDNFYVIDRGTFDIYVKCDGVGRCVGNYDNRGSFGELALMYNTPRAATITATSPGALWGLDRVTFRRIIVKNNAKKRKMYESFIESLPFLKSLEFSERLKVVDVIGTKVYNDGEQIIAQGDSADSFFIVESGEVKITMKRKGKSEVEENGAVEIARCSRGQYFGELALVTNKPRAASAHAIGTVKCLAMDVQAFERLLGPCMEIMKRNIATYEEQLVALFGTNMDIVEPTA
Neddyl block – inhibitors of human cullin neddylation; TR-FRET cullin neddylation, biochemical; inhibition, % at 25 µM; 360,000 tested, 0.58% active; in the data active = inhibition above about 36%
Tn6 DDE FP – DD(E)-Tn6 binding inhibition, primary FP screen | P02675 | Fibrin DD(E) TRITC-Tn6 fluorescence polarization displacement | inhibition, % at 8.3 µM | 370,000 tested, 0.21% active | AID 720509;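 active = inhibition above a per-campaign cutoff: mean of compounds within control limits plus 3 SD, cut at about 15% in these data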
PKA-R1A act – PKA-R1A complex activation. P00514+P68181. PKA-R1A dissociation, Cy5-IP20 fluorescence polarization; scaled: DMSO 0%, 113 µM cGMP 100%. activation, % at 11.4 µM. 340,000 tested, 0.083% active;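 active = percent activation above the mean of all tested compounds plus 3 SD, cut at about 19% in these data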;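 note: higher means more PKAc released from R1A so a rise in polarization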
Neddyl conf – confirmation of human cullin neddylation inhibitors | shares compounds with Neddyl block | TR-FRET cullin neddylation biochemical assay | calls only at 25 µM | 1,800 tested, 13% active; in the data active = inhibition above about 40%;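 note: neddylation substrate is the cullin 1 ring ligase complex with SKP2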
Each line names hits and unclear results; the compound was inactive in the other large screens (follow-up assays come after a bar, where shown). Compounds with a hit are over-represented: about 1% of the library has one in this group of screens.

COc1cc2c(cc1OC)C1=C(C#N)COCN1CC2	Neddyl block 41 | Neddyl conf inactive
CCN1CCN(c2ccc(S(=O)(=O)N3CCCCC3)cc2NC(=O)/C=C/c2ccc(F)cc2)CC1	none
CCC(=O)Nc1ccc(Cl)cc1C(=O)c1ccc[nH]1	none (no result: PKA-R2B act, Neddyl block, PKA-R1A act)
O=C(CN1c2cccc3cccc(c23)S1(=O)=O)Nc1ccc(F)c(F)c1F	Neddyl block 41.6 | Neddyl conf inactive
COc1ccc(NC(=O)CCN2CCCCC2)cc1	none
COc1ccc2oc(C(=O)OCC(=O)N(Cc3ccccc3)C(C)C)c(C)c2c1	Neddyl block 44 | Neddyl conf inactive
Cc1ccc2nc(N3CCN(C)CC3)c(C#N)cc2c1	Neddyl block 40 | Neddyl conf inactive
CC1CCN(C(=O)COC(=O)CCc2c[nH]c3ccccc23)CC1	none
CN(C)c1ccc(/C=N/NC(=O)COc2ccccc2)cc1	Neddyl block 58 | Neddyl conf active
C=CCn1cc(-c2cccc(Cl)c2)cc(C#N)c1=O	Neddyl block 41 | Neddyl conf inactive
Cc1c(C(=O)Nc2ccc(S(N)(=O)=O)cc2)oc2ccc(Cl)cc12	Neddyl block 44 | Neddyl conf inactive
Cc1ccc(NC(=O)C(c2ccccc2)N2CCN(CC(=O)N3CCOCC3)CC2)cc1 (stereo unspecified)	none
Cc1cc(C)c2nc(N3CCN(C)CC3)c(C#N)cc2c1	Neddyl block 42 | Neddyl conf inactive
Cc1nc(-c2cccc3ccccc23)ccc1C(=O)O	Neddyl block 42.7 | Neddyl conf inactive
COc1ccc(OC)c(CN2C(=O)CSCC2(C)c2nnnn2C2CCCC2)c1 (stereo unspecified)	none (no result: PKA-R2B act, Neddyl block, PKA-R1A act)
CCOc1cccc(-c2cc(N3CCN(CCO)CC3)n3nccc3n2)c1	none (not shown: PKA-R2B act, Neddyl block, PKA-R1A act)
COc1cccc(/C=N/NC(=O)c2cccc(N3CCCC3=O)c2)c1	none
CCOC(=O)N[C@H](C(=O)N1CCC[C@H]1C(=O)NC1CCCC1)C1CCCCC1	none (no result: PKA-R2B act, Neddyl block, PKA-R1A act)
COc1cccc(C2NC(=S)N(Cc3ccc(Br)cc3)C(C)=C2C(C)=O)c1 (stereo unspecified)	none (no result: PKA-R2B act, Neddyl block, PKA-R1A act)
COc1ccc(NC(=S)N/N=C2\CC(C)(C)Oc3ccc(O)cc32)cc1	Neddyl block 40.8 | Neddyl conf inactive
CN(C)S(=O)(=O)c1cccc(NC(=O)c2cc3c(=O)n4ccccc4nc3s2)c1	Neddyl block 61
Cc1cc(=O)oc2cc(NC(=S)NNC(=O)c3c(Cl)cnn3C)ccc12	Neddyl block 52 | Neddyl conf inactive
COc1ccc2cc3cc(C(=O)NCCN4CCc5ccccc5C4)sc3nc2c1	Neddyl block 50 | Neddyl conf inactive
Cc1ccc(-c2nn(-c3ccccc3)cc2/C=N/NC(=O)c2ccncc2)o1	none
COc1ccccc1C1C(C(=O)NCc2ccccc2)=C(C)Nc2ncnn21 (stereo unspecified)	none
CS(=O)(=O)Nc1ccccc1C(=O)Nc1cccc(Cl)c1	Neddyl block 47
Cc1cccc(C(=O)N2CCN(c3ccc(N4CCOCC4)nn3)CC2)c1	none (not shown: Neddyl block)
Cc1ccccc1CN1[C@@H](C)[C@H](c2ccccc2)Oc2cccc(NCCc3ccccc3)c2S1(=O)=O	none (no result: PKA-R2B act, Neddyl block, PKA-R1A act)
CCN=C1S/C(=C\c2ccc(Sc3ccc(Cl)cc3)o2)C(=O)N1CC	Neddyl block 39
COc1cc(/C=C(\CC(=O)O)c2nc3ccccc3s2)ccc1OCC(=O)Nc1ccccc1F	Neddyl block 36 | Neddyl conf inactive
CCOc1ccc(S(=O)(=O)N(CC(=O)NCc2cccnc2)c2ccc(C)cc2)cc1	none
CCCCOc1ccc(C(=O)N2CCN(c3ccc(N4CCOCC4)nn3)CC2)cc1	Neddyl block 63
COC(=O)C1CCN(C(=O)COC(=O)c2oc3ccc(OC)cc3c2C)CC1	Neddyl block 66
COc1ccc2cc3cc(C(=O)NCCN4CCc5ccccc5C4)oc3nc2c1	none (not shown: Tn7 DDE FP, Neddyl block, Tn6 DDE FP)
CCOc1ccc(NC(=O)[C@@H](NC(=O)c2ccccc2Br)C(C)C)cc1	none
O=C(N/N=C/c1ccc(-c2cccc(C(F)(F)F)c2)o1)c1ccccc1O	Neddyl block 51.4 | Neddyl conf inactive
CCCCOc1ccc(C(=O)n2ccc3ccc(-c4ccc5ccn(Cc6ccccc6)c5c4)cc32)cc1	none (no result: PKA-R2B act, Neddyl block, PKA-R1A act)
Nc1[nH]c(C(=O)c2ccc(Br)cc2)c(-c2ccccc2Cl)c1C(=O)NCCc1c[nH]c2ccccc12	none (no result: PKA-R2B act, Neddyl block, PKA-R1A act)
Cc1csc2ncc(C(=O)NCc3ccco3)c(=O)n12	Neddyl block 43 | Neddyl conf inactive
CN1c2ccccc2C(O)=C(C(=S)Nc2ccc(F)c(Cl)c2)S1(=O)=O	Neddyl block 44.3 | Neddyl conf inactive
Cc1cc(-c2ccc3c(c2)COc2c4ccccc4nn2-3)on1	Neddyl block 43 | Neddyl conf inactive
C/C(CC1CC(COCC(C)C)OC1=O)=N\NC(N)=S (stereo unspecified)	none
O=C(COc1ccccc1F)N1N=C(c2cccs2)CC1c1ccco1 (stereo unspecified)	Neddyl block 47 | Neddyl conf inactive
OCCN1CCN(c2nc3ccccc3nc2-c2ccccc2)CC1	Neddyl block 39 | Neddyl conf inactive
O=C(CCN1C(=O)S/C(=C/c2ccccc2)C1=O)Nc1ccc(O)c(C(=O)O)c1	Neddyl block 43.7 | Neddyl conf inactive
CN=C1c2cc3cc(OC)ccc3n2CCN1Cc1ccccc1	Neddyl block 41 | Neddyl conf inactive
CCOC(=O)c1nc(C)sc1-c1ccnn1S(=O)(=O)c1cccc(Cl)c1	Neddyl block 76 | Neddyl conf inactive
CN1CCCCc2c1nc1c(c2N)CCCC1	Neddyl block 39 | Neddyl conf inactive
OCCN1CCN(c2nc(-c3ccccc3O)nc3ccccc23)CC1	none
N=c1n(Cc2ccccc2)c2ccccc2n1CC(O)c1ccco1 (stereo unspecified)	Neddyl block 39 | Neddyl conf inactive
Cc1nc2scc(C)n2c(=O)c1S(=O)(=O)NCc1ccccc1Cl	Neddyl block 41 | Neddyl conf inactive
